Consider 2 molecules from paper PMC8829933 (ACS Omega, 2022).

For one test, the system named is HIV-1. Conditions: reported in the literature; ref [30],[41],[58],[60]−[69]; cited from earlier work.
For the next test, the target named is HIV-1 IN (WT) (Human immunodeficiency virus type 1 group M subtype B, UniProt P12497). The test is described as follows: HTRF-based integration assay of IN catalytic activity. It is filed as biochemical. An outline of the steps:
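Full-length HIV-1 IN and LEDGF/p75 cofactor (6xHis- and Flag-tagged, expressed in E. coli BL21(DE3)) catalyse integration of donor viral DNA, 5′-Cy5-labelled, into acceptor target DNA, 5′-biotinylated and bound by streptavidin-europium. The integration product is read as time-resolved FRET between the two fluorophores, with test compound present.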
For orientation: TR-FRET usually uses a lanthanide donor and a delayed reading to cut background.

A further test concerns the target HIV-1 IN A128T (Human immunodeficiency virus type 1 group M subtype B, UniProt P12497, A1275T). The test is described as follows: HTRF-based integration assay against drug-resistant IN. It is filed as biochemical.
The next test addresses HIV-1 IN H171T (Human immunodeficiency virus type 1 group M subtype B, UniProt P12497, H1318T). The description is as above. It is filed as biochemical.
A further test deals with HIV-1 IN G140S/Q148H (Human immunodeficiency virus type 1 group M subtype B, UniProt P12497, G1287S/Q1295H). The test is described as above. It is filed as biochemical.

Regarding `Cc1nc2c(c(C)c(C)n2Cc2cnn(C)c2)c(-c2ccc(Cl)cc2)c1[C@H](OC(C)(C)C)C(=O)O` [STP0404], in the test on HIV-1, the “selectivity against HIV-1 (therapeutic index)” value is on record as > 24,000.
A word on the IC50: it is the concentration at which inhibition is half-maximal. Read a low IC50 as greater potency in that assay. With `CC(C)(C)OC(=O)N1CCC(C(=O)N[C@@H](Cc2ccc3ccccc3c2)C(=O)O)(c2ccccc2)CC1` [Compound 14e], the 50% inhibitory concentration (IC50) against HIV-1 IN (WT) (IC50, inhibitory activity against IN, Table 2, WT IN) was 90.4 ± 4.72 µM; against HIV-1 IN A128T it was 86.8 ± 2.98 µM; against HIV-1 IN H171T, 114 ± 9.79 µM; against HIV-1 IN G140S/Q148H, 103 ± 3.12 µM. At HIV-1 IN (WT) (IN catalytic activity in vitro, relative to 12), the “fold higher potency than compound 12” value is given as “fourfold”.
